Measurements published in ChEMBL document CHEMBL1914423, “New imidazo[2,1-b]thiazole derivatives: synthesis, in vitro anticancer evaluation, and in silico studies” (Eur J Med Chem, 2011).

Test system: IGROV-1
Assay: Anticancer activity against human IGROV1 cells assessed as cell growth at 10^-5 M after 48 hrs by SRB assay
Assay type: functional
Conditions: IGROV-1, 48 h, read-out: Activity
Method in brief: (§1)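 NCI-60 single-dose screen at one concentration. Cells grown in RPMI 1640 with 5% FBS and 2 mM L-glutamine, plated at 5000–40,000 cells/well, and pre-incubated 24 h at 37 °C in 5% CO2 before DMSO-dissolved drug was added. Cells fixed with TCA, SRB-stained, absorbance read at 515 nm. Percent growth calculated against time-zero and untreated control plates.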

Row | SMILES | growth at 10 µM [%]
1 | O=C(NCCNc1nccc(-c2c(-c3cccc(O)c3)nc3sccn23)n1)Nc1cc(C(F)(F)F)cc(C(F)(F)F)c1 | 65.2

Test system: COLO 205
Assay: Anticancer activity against human COLO205 cells assessed as cell growth at 10^-5 M after 48 hrs by SRB assay
Assay type: functional
Conditions: COLO 205, 48 h, read-out: Activity
Method in brief: as §1

Row | SMILES | growth at 10 µM [%]
2 | O=C(NCCNc1nccc(-c2c(-c3cccc(O)c3)nc3sccn23)n1)Nc1cc(C(F)(F)F)cc(C(F)(F)F)c1 | 45.1

Test system: MDA-MB-468
Assay: Anticancer activity against human MDA-MB-468 cells assessed as cell growth at 10^-5 M after 48 hrs by SRB assay
Assay type: functional
Conditions: MDA-MB-468, 48 h, read-out: Activity

Row | SMILES | growth at 10 µM [%]
3 | O=C(NCCNc1nccc(-c2c(-c3cccc(O)c3)nc3sccn23)n1)Nc1cc(C(F)(F)F)cc(C(F)(F)F)c1 | 57.8

Test system: M14
Assay: Anticancer activity against human M14 cells assessed as cell growth at 10^-5 M after 48 hrs by SRB assay
Assay type: functional
Conditions: M14, 48 h, read-out: Activity
Method in brief: as §1

Row | SMILES | growth at 10 µM [%]
4 | O=C(NCCNc1nccc(-c2c(-c3cccc(O)c3)nc3sccn23)n1)Nc1cc(C(F)(F)F)cc(C(F)(F)F)c1 | 21.4

Test system: UACC-62
Assay: Anticancer activity against human UACC62 cells assessed as cell growth at 10^-5 M after 48 hrs by SRB assay
Assay type: functional
Conditions: UACC-62, 48 h, read-out: Activity
Method in brief: (§2)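 NCI-60 single-dose screen: cells in RPMI 1640 with 5% FBS and 2 mM L-glutamine, plated at 5000–40,000 cells/well by doubling time, and preincubated 24 h at 37 °C. Compound given at one concentration from DMSO stock. Cells TCA-fixed and SRB-stained, absorbance at 515 nm. Percent growth relative to time-zero and untreated controls; inhibition % = 100 − growth %.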

Row | SMILES | growth at 10 µM [%]
5 | O=C(NCCNc1nccc(-c2c(-c3cccc(O)c3)nc3sccn23)n1)Nc1cc(C(F)(F)F)cc(C(F)(F)F)c1 | 54.4

Test system: NCI/ADR-RES
Assay: Anticancer activity against human NCI/ADR-RES cells assessed as cell growth at 10^-5 M after 48 hrs by SRB assay
Assay type: functional
Conditions: read-out: Activity

Row | SMILES | growth at 10 µM [%]
6 | O=C(NCCNc1nccc(-c2c(-c3cccc(O)c3)nc3sccn23)n1)Nc1cc(C(F)(F)F)cc(C(F)(F)F)c1 | 87.8

Test system: MDA-MB-435
Assay: Anticancer activity against human MDA-MB-435 cells assessed as cell growth at 10^-5 M after 48 hrs by SRB assay
Assay type: functional
Conditions: MDA-MB-435, 48 h, read-out: Activity

Row | SMILES | growth at 10 µM [%]
7 | O=C(NCCNc1nccc(-c2c(-c3cccc(O)c3)nc3sccn23)n1)Nc1cc(C(F)(F)F)cc(C(F)(F)F)c1 | 9.9

Test system: MOLT-4
Assay: Anticancer activity against human MOLT4 cells assessed as cell growth at 10^-5 M after 48 hrs by SRB assay
Assay type: functional
Conditions: MOLT-4, 48 h, read-out: Activity

Row | SMILES | growth at 10 µM [%]
8 | O=C(NCCNc1nccc(-c2c(-c3cccc(O)c3)nc3sccn23)n1)Nc1cc(C(F)(F)F)cc(C(F)(F)F)c1 | 60.2

Test system: SNB-19
Assay: Anticancer activity against human SNB19 cells assessed as cell growth at 10^-5 M after 48 hrs by SRB assay
Assay type: functional
Conditions: SNB-19, 48 h, read-out: Activity

Row | SMILES | growth at 10 µM [%]
9 | O=C(NCCNc1nccc(-c2c(-c3cccc(O)c3)nc3sccn23)n1)Nc1cc(C(F)(F)F)cc(C(F)(F)F)c1 | 90.8

Test system: A549
Assay: Anticancer activity against human A549 cells assessed as cell growth at 10^-5 M after 48 hrs by SRB assay
Assay type: functional
Conditions: A549, 48 h, read-out: Activity
Method in brief: as §1

Row | SMILES | growth at 10 µM [%]
10 | O=C(NCCNc1nccc(-c2c(-c3cccc(O)c3)nc3sccn23)n1)Nc1cc(C(F)(F)F)cc(C(F)(F)F)c1 | 57.7

Test system: OVCAR-4
Assay: Anticancer activity against human OVCAR4 cells assessed as cell growth at 10^-5 M after 48 hrs by SRB assay
Assay type: functional
Conditions: OVCAR-4, 48 h, read-out: Activity

Row | SMILES | growth at 10 µM [%]
11 | O=C(NCCNc1nccc(-c2c(-c3cccc(O)c3)nc3sccn23)n1)Nc1cc(C(F)(F)F)cc(C(F)(F)F)c1 | 121

Test system: PC-3
Assay: Anticancer activity against human PC3 cells assessed as cell growth at 10^-5 M after 48 hrs by SRB assay
Assay type: functional
Conditions: PC-3, 48 h, read-out: Activity

Row | SMILES | growth at 10 µM [%]
12 | O=C(NCCNc1nccc(-c2c(-c3cccc(O)c3)nc3sccn23)n1)Nc1cc(C(F)(F)F)cc(C(F)(F)F)c1 | 51.2

Test system: not listed separately
Assay: Antiproliferative activity against human A375P cells after 48 hrs by MTT assay
Assay type: functional, cell-based
Conditions: not given
Method in brief: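 A375P cells in DMEM with 10% FBS at 37 °C, 5% CO2. Seeded at 5×10³ cells/well, held 24 h, then treated with 12-point 3-fold serial dilutions for 48 h. Viability by MTT reduction. IC50 values are means of triplicate experiments.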

Row | SMILES | IC50 [µM]
13 | O=C(NCCNc1nccc(-c2c(-c3cccc(O)c3)nc3sccn23)n1)Nc1cc(C(F)(F)F)cc(C(F)(F)F)c1 | > 10

Test system: SN12C
Assay: Anticancer activity against human SN12C cells assessed as cell growth at 10^-5 M after 48 hrs by SRB assay
Assay type: functional
Conditions: read-out: Activity

Row | SMILES | growth at 10 µM [%]
14 | O=C(NCCNc1nccc(-c2c(-c3cccc(O)c3)nc3sccn23)n1)Nc1cc(C(F)(F)F)cc(C(F)(F)F)c1 | 82.8

Test system: HCC 2998
Assay: Anticancer activity against human HCC2998 cells assessed as cell growth at 10^-5 M after 48 hrs by SRB assay
Assay type: functional
Conditions: HCC 2998, 48 h, read-out: Activity
Method in brief: as §1

Row | SMILES | growth at 10 µM [%]
15 | O=C(NCCNc1nccc(-c2c(-c3cccc(O)c3)nc3sccn23)n1)Nc1cc(C(F)(F)F)cc(C(F)(F)F)c1 | 65.5

Test system: SW-620
Assay: Anticancer activity against human SW620 cells assessed as cell growth at 10^-5 M after 48 hrs by SRB assay
Assay type: functional
Conditions: SW-620, 48 h, read-out: Activity
Method in brief: as §2

Row | SMILES | growth at 10 µM [%]
16 | O=C(NCCNc1nccc(-c2c(-c3cccc(O)c3)nc3sccn23)n1)Nc1cc(C(F)(F)F)cc(C(F)(F)F)c1 | 73.5

Test system: SF-295
Assay: Anticancer activity against human SF295 cells assessed as cell growth at 10^-5 M after 48 hrs by SRB assay
Assay type: functional
Conditions: SF-295, 48 h, read-out: Activity

Row | SMILES | growth at 10 µM [%]
17 | O=C(NCCNc1nccc(-c2c(-c3cccc(O)c3)nc3sccn23)n1)Nc1cc(C(F)(F)F)cc(C(F)(F)F)c1 | 66.8

Test system: K562
Assay: Anticancer activity against human K562 cells assessed as cell growth at 10^-5 M after 48 hrs by SRB assay
Assay type: functional
Conditions: K562, 48 h, read-out: Activity
Method in brief: as §1

Row | SMILES | growth at 10 µM [%]
18 | O=C(NCCNc1nccc(-c2c(-c3cccc(O)c3)nc3sccn23)n1)Nc1cc(C(F)(F)F)cc(C(F)(F)F)c1 | 72.7

Test system: SK-MEL-28
Assay: Anticancer activity against human SK-MEL-28 cells assessed as cell growth at 10^-5 M after 48 hrs by SRB assay
Assay type: functional
Conditions: SK-MEL-28, 48 h, read-out: Activity

Row | SMILES | growth at 10 µM [%]
19 | O=C(NCCNc1nccc(-c2c(-c3cccc(O)c3)nc3sccn23)n1)Nc1cc(C(F)(F)F)cc(C(F)(F)F)c1 | 68.8

Test system: NCI-H460
Assay: Anticancer activity against human NCI-H460 cells assessed as cell growth at 10^-5 M after 48 hrs by SRB assay
Assay type: functional
Conditions: NCI-H460, 48 h, read-out: Activity

Row | SMILES | growth at 10 µM [%]
20 | O=C(NCCNc1nccc(-c2c(-c3cccc(O)c3)nc3sccn23)n1)Nc1cc(C(F)(F)F)cc(C(F)(F)F)c1 | 51.8

Test system: CAKI-1
Assay: Anticancer activity against human Caki1 cells assessed as cell growth at 10^-5 M after 48 hrs by SRB assay
Assay type: functional
Conditions: CAKI-1, 48 h, read-out: Activity
Method in brief: as §1

Row | SMILES | growth at 10 µM [%]
21 | O=C(NCCNc1nccc(-c2c(-c3cccc(O)c3)nc3sccn23)n1)Nc1cc(C(F)(F)F)cc(C(F)(F)F)c1 | 72.3

Test system: UACC-257
Assay: Anticancer activity against human UACC257 cells assessed as cell growth at 10^-5 M after 48 hrs by SRB assay
Assay type: functional
Conditions: UACC-257, 48 h, read-out: Activity
Method in brief: as §2

Row | SMILES | growth at 10 µM [%]
22 | O=C(NCCNc1nccc(-c2c(-c3cccc(O)c3)nc3sccn23)n1)Nc1cc(C(F)(F)F)cc(C(F)(F)F)c1 | 57

Test system: HL-60(TB)
Assay: Anticancer activity against human HL-60(TB) cells assessed as cell growth at 10^-5 M after 48 hrs by SRB assay
Assay type: functional
Conditions: HL-60, 48 h, read-out: Activity
Method in brief: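 NCI-60 single-dose screen. Cells in RPMI 1640 with 5% FBS and 2 mM L-glutamine were plated at 5000–40,000 cells/well and preincubated 24 h at 37 °C before one compound concentration. Time-zero plates were TCA-fixed at drug addition. For suspension cells, settled cells were fixed with cold TCA, then SRB-stained and read at 515 nm. Percent growth was calculated from time-zero, control and treated absorbances.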

Row | SMILES | growth at 10 µM [%]
23 | O=C(NCCNc1nccc(-c2c(-c3cccc(O)c3)nc3sccn23)n1)Nc1cc(C(F)(F)F)cc(C(F)(F)F)c1 | 97.3

Test system: SK-MEL-5
Assay: Anticancer activity against human SK-MEL-5 cells assessed as cell growth at 10^-5 M after 48 hrs by SRB assay
Assay type: functional
Conditions: SK-MEL-5, 48 h, read-out: Activity

Row | SMILES | growth at 10 µM [%]
24 | O=C(NCCNc1nccc(-c2c(-c3cccc(O)c3)nc3sccn23)n1)Nc1cc(C(F)(F)F)cc(C(F)(F)F)c1 | 59.7

Test system: RXF 393
Assay: Anticancer activity against human RXF393 cells assessed as cell growth at 10^-5 M after 48 hrs by SRB assay
Assay type: functional
Conditions: RXF 393, 48 h, read-out: Activity

Row | SMILES | growth at 10 µM [%]
25 | O=C(NCCNc1nccc(-c2c(-c3cccc(O)c3)nc3sccn23)n1)Nc1cc(C(F)(F)F)cc(C(F)(F)F)c1 | 41.4

Test system: SR
Assay: Anticancer activity against human SR cells assessed as cell growth at 10^-5 M after 48 hrs by SRB assay
Assay type: functional
Conditions: read-out: Activity
Method in brief: as §2

Row | SMILES | growth at 10 µM [%]
26 | O=C(NCCNc1nccc(-c2c(-c3cccc(O)c3)nc3sccn23)n1)Nc1cc(C(F)(F)F)cc(C(F)(F)F)c1 | 65.3
